Converted amounts (≈) assume the structure as drawn. “And” between values parts separate entries of the source, which are not always exact repeats. Equal entries are not always repeated.
How the values were obtained:
Assay type in all cases: functional
Enterovirus [1] = assay: (§1) In vitro anti-rhinovirus activity was measured as maximum testable levels - highest concentration of compound which causes no apparent effect on the cell monolayers; details: Enterovirus; read-out: MIC
Enterovirus [2] = assay: In vitro anti-rhinovirus activity was measured as mean MIC for five serotypes, HRV-1A, -2, -22, -41, and -50
Outline: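 Mean of plaque-reduction-assay MICs across five rhinovirus serotypes (HRV-1A, -2, -22, -41, -50), chosen to represent a range of sensitivity to this compound class.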

Enterovirus [3] = assay: Minimum inhibitory concentration against rhinovirus serotype 21.
Outline: (§2)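 Rhinovirus minimum inhibitory concentration (MIC) determined in a plaque reduction assay in cell culture, testing each serotype separately.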

Enterovirus [4] = assay: Minimum inhibitory concentration against rhinovirus serotype 15; details: Enterovirus; read-out: MIC; outline: as §2
Enterovirus [5] = assay: Minimum inhibitory concentration against rhinovirus serotype 50; outline: as §2
Enterovirus [6] = assay: Minimum inhibitory concentration against rhinovirus serotype 86; outline: as §2
Enterovirus [7] = assay: Concentration required to inhibit 80 percent rhinovirus cell culture
Outline: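 MIC80 is the concentration that inhibits 80% of the rhinovirus serotypes tested. It is derived from per-serotype MICs measured by plaque reduction assay.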

Enterovirus [8] = assay: Minimum inhibitory concentration against rhinovirus serotype 30; outline: as §2
Enterovirus [9] = assay: Minimum inhibitory concentration against rhinovirus serotype 1A; outline: as §2
Enterovirus [10] = assay: Minimum inhibitory concentration against rhinovirus serotype 6.; outline: as §2
Enterovirus [11] = assay: Minimum inhibitory concentration against rhinovirus serotype 41; outline: as §2
Enterovirus [12] = assay: as §1
Enterovirus [13] = assay: Minimum inhibitory concentration against rhinovirus serotype 67; outline: as §2
Enterovirus [14] = assay: Minimum inhibitory concentration against rhinovirus serotype 89; outline: as §2
Enterovirus [15] = assay: Minimum inhibitory concentration against rhinovirus serotype 1B.; outline: as §2
Enterovirus [16] = assay: Minimum inhibitory concentration against rhinovirus serotype 1B; outline: as §2
Enterovirus [17] = assay: Minimum inhibitory concentration against rhinovirus serotype 25; outline: as §2
Enterovirus [18] = assay: Minimum inhibitory concentration against rhinovirus serotype 14; outline: as §2

Structure (SMILES): CCc1cc(C2=NCCO2)cc(C)c1OCCCCCc1cc(C)no1
- MIC (Enterovirus [1]): 35 µM (≈ 12.5 µg/mL)
- MIC (Enterovirus [2]): 5.18 µM (≈ 1.85 µg/mL)

Structure (SMILES): Cc1cc(CCCCCOc2c(C)cc(C3=NCCO3)cc2C)on1
- MIC (Enterovirus [3]): 0.5 µM (≈ 0.171 µg/mL)
- MIC (Enterovirus [3]; Enterovirus, read-out: MIC): 0.7 µM (≈ 0.24 µg/mL)
- MIC (Enterovirus [4]): 0.4 µM (≈ 0.137 µg/mL)
- MIC (Enterovirus [5]): 0.2 µM (≈ 0.0685 µg/mL)
- MIC (Enterovirus [6]): 0.05 µM (≈ 0.0171 µg/mL)
- MIC80 (Enterovirus [7]): 1.3 µM (≈ 0.445 µg/mL)
- MIC (Enterovirus [8]; Enterovirus, read-out: MIC): 0.2 µM (≈ 0.0685 µg/mL)
- MIC (Enterovirus [2]): 0.78 µM (≈ 0.267 µg/mL)
- MIC (Enterovirus [9]): 0.02 µM (≈ 0.00685 µg/mL)
- MIC (Enterovirus [10]): 1.2 µM (≈ 0.411 µg/mL)
- MIC (Enterovirus [10]; Enterovirus, read-out: MIC): 2.4 µM (≈ 0.822 µg/mL)
- MIC (Enterovirus [11]): 1.6 µM (≈ 0.548 µg/mL)
- MIC (Enterovirus [12]): 0.8 µM (≈ 0.274 µg/mL)

Structure (SMILES): Cc1cc(CCCCCOc2c(Cl)cc(C3=NCCO3)cc2[N+](=O)[O-])on1
- MIC (Enterovirus [13]; Enterovirus, read-out: MIC): 0.3 µM (≈ 0.118 µg/mL)
- MIC (Enterovirus [4]): 0.2 µM (≈ 0.0788 µg/mL)
- MIC (Enterovirus [5]): 0.2 µM (≈ 0.0788 µg/mL)
- MIC (Enterovirus [6]): 0.4 µM (≈ 0.158 µg/mL)
- MIC80 (Enterovirus [7]): 0.5 µM (≈ 0.197 µg/mL)
- MIC (Enterovirus [14]): 0.02 µM (≈ 0.00788 µg/mL)
- MIC (Enterovirus [8]; Enterovirus, read-out: MIC): 0.05 µM (≈ 0.0197 µg/mL)
- MIC (Enterovirus [2]): 1.35 µM (≈ 0.532 µg/mL)
- MIC (Enterovirus [9]): 0.07 µM (≈ 0.0276 µg/mL)
- MIC (Enterovirus [11]): 3 µM (≈ 1.18 µg/mL)
- MIC (Enterovirus [12]): 1.4 µM (≈ 0.551 µg/mL)

Structure (SMILES): Cc1cc(CCCCCOc2c(Br)cc(C3=NCCO3)cc2[N+](=O)[O-])on1
- MIC (Enterovirus [3]): 0.6 µM (≈ 0.263 µg/mL)
- MIC (Enterovirus [3]; Enterovirus, read-out: MIC): 0.5 µM (≈ 0.219 µg/mL)
- MIC (Enterovirus [4]): 0.5 µM (≈ 0.219 µg/mL)
- MIC (Enterovirus [5]): 0.2 µM (≈ 0.0877 µg/mL)
- MIC80 (Enterovirus [7]): 0.7 µM (≈ 0.307 µg/mL)
- MIC (Enterovirus [14]): 0.03 µM (≈ 0.0131 µg/mL)
- MIC (Enterovirus [8]; Enterovirus, read-out: MIC): 0.2 µM (≈ 0.0877 µg/mL)
- MIC (Enterovirus [15]; Enterovirus, read-out: MIC): 0.3 µM (≈ 0.131 µg/mL)
- MIC (Enterovirus [2]): 1.16 µM (≈ 0.508 µg/mL)
- MIC (Enterovirus [16]): 0.7 µM (≈ 0.307 µg/mL)
- MIC (Enterovirus [9]): 0.1 µM (≈ 0.0438 µg/mL)
- MIC (Enterovirus [11]): 1.6 µM (≈ 0.701 µg/mL)
- MIC (Enterovirus [12]): 1.2 µM (≈ 0.526 µg/mL)

Structure (SMILES): Cc1cc(CCCCCOc2c(Cl)cc(C3=NCCO3)cc2Br)on1
- MIC (Enterovirus [3]): 0.2 µM (≈ 0.0855 µg/mL)
- MIC (Enterovirus [3]; Enterovirus, read-out: MIC): 0.3 µM (≈ 0.128 µg/mL)
- MIC (Enterovirus [4]): 0.4 µM (≈ 0.171 µg/mL)
- MIC (Enterovirus [5]): 0.09 µM (≈ 0.0385 µg/mL)
- MIC (Enterovirus [6]): 0.02 µM (≈ 0.00855 µg/mL)
- MIC80 (Enterovirus [7]): 0.5 µM (≈ 0.214 µg/mL)
- MIC (Enterovirus [8]; Enterovirus, read-out: MIC): 0.08 µM (≈ 0.0342 µg/mL)
- MIC (Enterovirus [2]): 0.61 µM (≈ 0.261 µg/mL)
- MIC (Enterovirus [9]): 0.04 µM (≈ 0.0171 µg/mL)
- MIC (Enterovirus [11]): 1.8 µM (≈ 0.77 µg/mL)
- MIC (Enterovirus [12]): 0.6 µM (≈ 0.257 µg/mL)

Structure (SMILES): Cc1cc(CCCCCOc2c(F)cc(C3=NCCO3)cc2F)on1
- MIC (Enterovirus [3]; Enterovirus, read-out: MIC): 0.08 µM (≈ 0.028 µg/mL)
- MIC (Enterovirus [13]): 0.1 µM (≈ 0.035 µg/mL)
- MIC (Enterovirus [13]; Enterovirus, read-out: MIC): 0.12 µM (≈ 0.042 µg/mL)
- MIC (Enterovirus [4]): 0.5 µM (≈ 0.175 µg/mL)
- MIC (Enterovirus [5]): 0.1 µM (≈ 0.035 µg/mL)
- MIC80 (Enterovirus [7]): 1.9 µM (≈ 0.666 µg/mL)
- MIC (Enterovirus [8]): 0.5 µM and 0.2 µM
- MIC (Enterovirus [2]): 2.69 µM (≈ 0.942 µg/mL)
- MIC (Enterovirus [17]): 6.6 µM (≈ 2.31 µg/mL)
- MIC (Enterovirus [9]): 0.13 µM (≈ 0.0455 µg/mL)
- MIC (Enterovirus [10]): 1.1 µM (≈ 0.385 µg/mL)
- MIC (Enterovirus [11]): 2.3 µM (≈ 0.806 µg/mL)
- MIC (Enterovirus [12]): 2.7 µM (≈ 0.946 µg/mL)

Structure (SMILES): Cc1cc(CCCCCOc2c(C)cc(C3=NCCO3)cc2Cl)on1
- MIC (Enterovirus [3]; Enterovirus, read-out: MIC): 0.2 µM (≈ 0.0726 µg/mL)
- MIC (Enterovirus [18]): 0.6 µM (≈ 0.218 µg/mL)
- MIC (Enterovirus [4]): 0.6 µM (≈ 0.218 µg/mL)
- MIC (Enterovirus [5]): 0.7 µM (≈ 0.254 µg/mL)
- MIC80 (Enterovirus [7]): 0.9 µM (≈ 0.327 µg/mL)
- MIC (Enterovirus [15]): 0.6 µM (≈ 0.218 µg/mL)
- MIC (Enterovirus [15]; Enterovirus, read-out: MIC): 0.4 µM (≈ 0.145 µg/mL)
- MIC (Enterovirus [2]): 0.92 µM (≈ 0.334 µg/mL)
- MIC (Enterovirus [9]): 0.04 µM (≈ 0.0145 µg/mL)
- MIC (Enterovirus [10]; Enterovirus, read-out: MIC): 0.06 µM (≈ 0.0218 µg/mL)
- MIC (Enterovirus [11]): 1.9 µM (≈ 0.689 µg/mL)
- MIC (Enterovirus [12]): 0.7 µM (≈ 0.254 µg/mL)

From ChEMBL document CHEMBL1124399, “Synthesis and structure-activity studies of some disubstituted phenylisoxazoles against human picornavirus” (J Med Chem, 1989)
